Source: PubChem BioAssay (Johns Hopkins Ion Channel Center)
hERG protect: compounds protecting human hERG from proarrhythmic drug block. Q12809. CHO-hERG, FluxOR thallium flux, dofetilide IC70 present. activation (rescue from dofetilide block), less the hit threshold, % at 10 µM. 310,000 tested, 0.51% active;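 active means activation above the mean of controls blocked by dofetilide plus 5 SD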;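 further: thallium influx through hERG after potassium depolarization seen as dye fluorescence rise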
KCNQ1 inh: blocks the human KCNQ1 potassium channel | CHO-K1 KCNQ1, FluxOR thallium flux fluorescence; stronger effect = higher value | 310,000 tested, 1.3% active | P51787 | B-score at 10 µM;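 active means compounds whose thallium flux B-score, printed positive for inhibition, exceeds three library SD while starting fluorescence stays within three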;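 further: channel opened by potassium depolarization with thallium stimulus after 20 min compound exposure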
Kir21 inh: Kir2.1 (mouse) channel inhibition; HEK293-Kir2.1, FluxOR thallium flux fluorescence; stronger effect = lower value; B-score at 10 µM; 310,000 tested, 0.85% active; AID 1672;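 active means fluorescence ratio B-score at or below minus 3 SD of library scores, with starting-brightness B-score within 2 SD, cut at about -4.2 in these data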;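 further: channel flux triggered by added potassium and thallium sulfate stimulus; B-score of peak minus minimum fluorescence over baseline after thallium stimulus; more negative B-score means stronger Kir2.1 block with less thallium influx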
KCNK9 block: human KCNK9 channel inhibition; B-score at 10 µM; 310,000 tested, 1.2% active; Q9NPC2; HEK293 KCNK9, FluxOR thallium flux fluorescence; stronger effect = lower value; AID 488922;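 active means ratio B-score over 3 SD below the library mean, with starting fluorescence within 5 SD of its mean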;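 further: negative B-score means less thallium flux so channel inhibition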
Target sequence (Q9NPC2 whole entry, looked up): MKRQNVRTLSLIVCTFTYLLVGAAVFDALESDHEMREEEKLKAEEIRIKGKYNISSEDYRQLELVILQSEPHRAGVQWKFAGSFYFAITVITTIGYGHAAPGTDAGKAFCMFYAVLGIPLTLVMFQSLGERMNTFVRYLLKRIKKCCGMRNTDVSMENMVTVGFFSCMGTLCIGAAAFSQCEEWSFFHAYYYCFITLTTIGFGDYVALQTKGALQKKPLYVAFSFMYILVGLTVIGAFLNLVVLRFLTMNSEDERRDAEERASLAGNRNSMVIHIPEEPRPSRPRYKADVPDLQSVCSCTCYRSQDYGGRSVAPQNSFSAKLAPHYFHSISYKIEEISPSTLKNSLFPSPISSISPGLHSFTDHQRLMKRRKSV
KCNK3 inh: human KCNK3 channel inhibition, primary screen. CHO-KCNK3 thallium flux, FluxOR fluorescence; stronger effect = lower value. B-score at 10 µM. 340,000 tested, 0.84% active;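 active means B-score under library mean minus 4 SD, starting fluorescence ratio at most library mean plus 5 SD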;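 further: more negative B-score means stronger inhibition of thallium flux through KCNK3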
KCNQ1 pot: human KCNQ1 channel potentiation or activation | P51787 | 310,000 tested, 0.35% active | B-score at 10 µM | CHO-K1 KCNQ1, thallium flux FluxOR fluorescence; stronger effect = higher value;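 active means fluorescence ratio B-score, a plate-corrected score, at least three library SD, with initial intensity B-score within 5 SD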
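System: Stable KCNQ1 CHO-K1 line | Incubation: 90 min dye loading and 20 min compound exposure, both at room temperature | Measure: Ratio B score | Medium: Assay buffer for compound exposure, DMSO matched across wells | Compound dosing: Single-concentration screen | Probe or stimulus: K+/Tl+ depolarizing stimulus | Measured by: Kinetic FluxOR fluorescence, 10 s baseline plus 110 s post-stimulus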
KCNK9 inh conf: human KCNK9 inhibitor confirmation | shares compounds with KCNK9 block | HEK293 KCNK9 cells, FluxOR thallium flux fluorescence | 4,900 tested, 43% active | inhibition, % at 10 µM;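 active means thallium signal inhibited by more than 5 SD of the compound-free buffer control wells, on both duplicate plates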;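 further: 0% = assay buffer control wells without compound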
Kir21 sel: tests whether KCNK9 modulators also affect mouse Kir2.1. shares compounds with KCNK9 block. Kir2.1 cells, FluxOR thallium flux fluorescence. inhibition, % at 10 µM. 4,900 tested, 4% active;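 active means thallium signal drop more than 5 SD beyond the mean of the no-compound control wells, seen in both duplicate plates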;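 further: signal is fluorescence rise after thallium addition divided by baseline fluorescence; plate controls were assay buffer only for no effect and full block by chlorpromazine control for full effect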
KCNK9 uninduced: non-induced cell nonspecific activity of KCNK9 modulators. shares compounds with KCNK9 block. non-induced KCNK9-HEK293, FluxOR thallium flux. inhibition, % at 10 µM. 4,900 tested, 40% active. AID 492997;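 active means thallium signal drop beyond 5 SD of the untreated control mean, on both duplicate plates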;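 further: plate controls were buffer only IC0 wells for no effect and SID17386958 at its maximal inhibitory level for full effect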
An asterisk follows results filed as active; i = inactive; / = no result given. The list is not random: actives were taken first. Their share in the collection is about 3.7%.

SMILES	hERG protect	KCNQ1 inh	Kir21 inh	KCNK9 block	KCNK3 inh	KCNQ1 pot	KCNK9 inh conf	Kir21 sel	KCNK9 uninduced
Oc1ccc(/C=N/Nc2nc(N3CCCCCC3)nc(N3CCCCCC3)n2)c(O)c1	-15	i	0.67	i	i	i	/	/	/
COC(=O)c1cc(=O)n(CCc2ccccc2F)c(=Nc2ccc(F)c(Cl)c2)s1	-3	i	2.2	-14*	i	i	44%*	i	36%*
COc1ccc(NC(=O)Nc2cccc([N+](=O)[O-])c2)cc1Cl	-10	i	-0.56	i	i	i	/	/	/
Cc1ccc(CN2CCCN(Cc3c(C)cc(C)cc3C)S2(=O)=O)cc1	-4	i	1.2	i	i	i	i	i	i
CCOc1cc(/C=N/NC(=O)CN2CCCCC2)ccc1OCc1ccccc1	-10	i	-2	i	i	i	/	/	/
O=C(Oc1ccccc1)c1cccc2cccc(C(=O)Oc3ccccc3)c12	-8	i	2.4	-9.2*	i	i	42%*	i	26%*
CCCCn1c(SCc2nc(N)nc(Nc3ccccc3C)n2)nc2ccccc2c1=O	-4	i	1.2	-9.5*	i	i	40%*	i	i
Cc1c(C(=O)Nc2ccc(Cl)cc2)c2ccccn2c1C(=O)c1ccc(F)cc1	-7	i	-3	i	i	i	/	/	/
O=C(Cc1ccsc1)OCC(=O)c1ccccc1	/	/	/	/	i	/	/	/	/
COc1cc(C)nc(NCc2ccccc2)n1	2	i	1.4	i	i	i	/	/	/
CCCOc1ccc(C(C(=O)OCCN(CC)CC)c2ccccc2)cc1 (stereo not drawn)	-8	i	-0.79	i	i	i	/	/	/
CCOc1ccc(CN(C)CC(=O)Nc2cc(C)c(C)cc2[N+](=O)[O-])cc1	-5	i	0.72	i	i	i	i	i	i
CNC(=S)Nc1cccc(Cl)c1C	-19	i	0.77	i	i	i	/	/	/
CC1=NOC(=O)/C1=C\c1ccc(-c2ccc(Cl)cc2Cl)o1	-5	i	2.7	i	i	i	i	i	i
O=C(CCN1CCCCO1)N1CCCC(Nc2ccc(F)cc2)C1 (stereo not drawn)	-8	i	-2.1	i	i	i	/	/	/
Cc1ccc(S(=O)(=O)NCCC(=O)NC(C)CCc2ccccc2)cc1 (stereo not drawn)	-10	i	-1.3	i	i	i	/	/	/
COc1cc(C(=O)N/N=C/c2ccc(OC)c(CN3CCN(c4ccc(F)cc4)CC3)c2)ccc1O	-28	i	-1.1	i	i	i	i	i	i
Cc1cc(C(=O)Nc2cc(C)n(Cc3ccc(Cl)cc3)n2)no1	-6	i	-1.2	i	i	i	/	/	/
CC(=O)c1ccc(S(=O)(=O)N2CCN(CC(=O)Nc3ccnn3C3CCCC3)CC2)cc1	/	/	/	/	i	/	/	/	/
O=C(NC1CCCCC1)[C@H](CSCc1ccccc1)N1Cc2ccccc2C1=O	-8	i	2.7	i	i	i	i	i	i
Cc1ccccc1OCC(=O)OC(C)C(=O)NC1CCCC1 (stereo not drawn)	/	/	/	/	i	/	/	/	/
COc1ccc(NC(=O)CCCc2ccccc2)cc1OC	-1	i	1.4	i	i	i	/	/	/
COc1cccc(NC(=O)CSc2nc3ccccc3c(=O)n2CCCC(=O)NCC2CCCO2)c1 (stereo not drawn)	-6	i	0.1	i	i	i	/	/	/
O=C(CN1C(=O)NC2(CCCC2)C1=O)OCCOc1cccc(Br)c1	-10	i	-0.75	i	i	i	/	/	/
COc1ccc(N2CCCn3c2nc2c3c(=O)n(Cc3ccc(C)cc3)c(=O)n2C)c(OC)c1	-7	i	2	i	i	i	i	i	i
SMILES	hERG protect	KCNQ1 inh	Kir21 inh	KCNK9 block	KCNK3 inh	KCNQ1 pot	KCNK9 inh conf	Kir21 sel	KCNK9 uninduced
O=C(c1cc(COc2cccc(C(F)(F)F)c2)on1)N1C[C@H]2CC[C@H]1C2	-10	i	0.03	i	i	i	/	/	/
O=C(Cc1ccc(Cl)cc1)NNC(=S)NC(=O)c1cccs1	-11	i	1.2	i	i	i	/	/	/
CNc1nc2cccnc2s1	-5	i	-0.23	i	i	i	/	/	/
Cc1cc(C)cc(C(=O)N2CC(C)SC2=Nc2cccc(S(=O)(=O)N(C)C)c2)c1 (stereo not drawn)	-1	i	-0.78	-12*	i	i	64%*	i	34%*
Cc1ccc(OCCNC(=O)c2ccccc2N)cc1	-4	i	-0.03	i	i	i	/	/	/
CCc1ccccc1NC(=O)c1ccc(NCCc2ccccc2)c([N+](=O)[O-])c1	-7	i	0.19	-8.7*	i	i	i	i	30%*
Cc1onc(-c2ccccc2Cl)c1C(=O)Nc1cccc2cccnc12	-10	6*	-1.3	-13*	i	i	47%*	i	45%*
O=C(c1cc([N+](=O)[O-])ccc1Cl)N1c2ccccc2Sc2ccccc21	-12	i	-0.73	-12*	i	i	61%*	i	45%*
Cc1ccc(-c2n[nH]c(Cc3ccccc3)n2)cc1	-4	i	-0.29	i	i	i	/	/	/
O=C(Nc1ccc(Cl)cc1C(=O)Nc1ccc(Br)cn1)c1ccco1	-9	i	0.51	-12*	i	i	53%*	i	i
Cc1cccc(Cl)c1NC(=S)NCCc1ccccn1	-5	i	2.2	-8.2*	i	i	44%*	i	28%*
Cc1cccnc1NC(=O)CN1C(=O)NC(C)(c2ccc3ccccc3c2)C1=O (stereo not drawn)	-12	i	-1.9	i	i	i	/	/	/
CC(C)(C)c1ccc(OCCCn2ccnc2)cc1	-8	i	0.25	i	i	i	/	/	/
